Laboratory results taken from ChEMBL document CHEMBL4004814, “In Vitro and in Vivo Evaluation of Fully Substituted (5-(3-Ethoxy-3-oxopropynyl)-4-(ethoxycarbonyl)-1,2,3-triazolyl-glycosides as Original Nucleoside Analogues to Circumvent Resistance in Myeloid Malignancies” (J Med Chem, 2017).
Active and inactive are the calls of the source. No cut-off for these calls is given here.

Experiments:
Format in all cases: functional, cell-based
[1] = test system: K562; assay: Antileukemic activity against human K562 cells after 48 hrs by XTT assay; details: K562, 48 h
How it was run: (§1)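 XTT read-out of mitochondrial metabolism after 48 h incubation with compound (up to 10 µM in first screen). XTT reagent added to cells, formazan absorbance read at 490 nm. Each assay run in quadruplicate. IC50 derived; standard deviation reported. Resistant K562 line obtained by chronic imatinib exposure for 6 months.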

[2] = Antiproliferative activity against human SKM1-R cells after 48 hrs by DAPI-staining-based flow cytometric method
How it was run: (§2)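 Flow cytometry of DAPI incorporation after 48 h incubation with compound; DL50 derived. SKM1 grown in RPMI with 10% FCS at 37°C, 5% CO2, with penicillin/streptomycin.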

[3] = test system: SKM1-S; assay: Induction of apoptosis in human SKM1-S cells assessed as caspase 3 cleavage at 1 uM by Western blot method
[4] = Antiproliferative activity against human SKM1-S cells after 48 hrs by XTT assay; how it was run: as §1
[5] = Antiproliferative activity against human SKM1-S cells after 48 hrs by DAPI-staining-based flow cytometric method; how it was run: as §2
[6] = Antiproliferative activity against human SKM1-R cells after 48 hrs by XTT assay
[7] = test system: SKM1-R; assay: Induction of apoptosis in human SKM1-R cells assessed as caspase 3 cleavage at 10 uM by Western blot method

| Compound | IC50 [1] [nM] | also measured |
| --- | --- | --- |
| CCOC(=O)c1nnn([C@@H]2O[C@H](COC(C)=O)[C@@H](OC(C)=O)[C@H]2OC(C)=O)c1-c1cccs1 | > 10000 |  |
| NC(=O)c1ncn([C@@H]2O[C@H](CO)[C@@H](O)[C@H]2O)c1N [ACADESINE] | 800000 |  |
| CCOC(=O)C#Cc1c(C(=O)OCC)nnn1[C@@H]1O[C@H](COC)[C@H]2OC(C)(C)O[C@H]21 | 550 |  |
| CCOC(=O)C#Cc1c(C(=O)OCC)nnn1[C@@H]1O[C@H](COC(C)=O)[C@H](OC(C)=O)[C@H]1OC(C)=O | 200 |  |
| CCOC(=O)c1nnn([C@@H]2O[C@H](COC(C)=O)[C@@H](OC(C)=O)[C@H]2OC(C)=O)c1I | > 10000 |  |
| COC(=O)c1nnn([C@@H]2O[C@H](CO)[C@H]3OC(C)(C)O[C@H]32)c1I | > 10000 |  |
| CCOC(=O)C#Cc1c(C(=O)OCC)nnn1[C@H]1O[C@@H](COC(C)=O)[C@H](OC(C)=O)[C@@H]1OC(C)=O | 200 |  |
| Nc1ncn([C@@H]2O[C@H](CO)[C@@H](O)[C@H]2O)c(=O)n1 [AZACITIDINE] |  | EC50 [2]: > 10000 nM; Activity [3]: Active; IC50 [4]: 500 nM; EC50 [5]: 510 nM; IC50 [6]: > 10000 nM; Activity [7]: inactive |
| CCOC(=O)C#Cc1c(C(=O)OCC)nnn1[C@H]1C[C@H](OC(C)=O)[C@@H](COC(C)=O)O1 | 200 |  |
| COC(=O)C#Cc1c(C(=O)OC)nnn1[C@@H]1O[C@H](CO)[C@H]2OC(C)(C)O[C@H]21 | 1450 |  |
| CCCC1(CCC)O[C@@H]2[C@H](O1)[C@@H](CO)O[C@H]2n1nnc(C(=O)OCC)c1C#CC(=O)OCC | 150 |  |
| CCOC(=O)C#Cc1c(C(=O)OCC)nnn1[C@@H]1O[C@H](CO)[C@H]2O[C@@](C)(c3ccccc3)O[C@H]21 | 500 |  |
| CCOC(=O)C#Cc1c(C(=O)OCC)nnn1[C@@H]1O[C@H](COC)[C@@H](OC)[C@H]1OC | 800 |  |
| COC(=O)C#Cc1c(C(=O)OC)nnn1[C@@H]1O[C@H](COC(C)=O)[C@H]2OC(C)(C)O[C@H]21 | 150 |  |

More lines, main results first:

| IC50 [1] [nM] | Compound | also measured |
| --- | --- | --- |
| > 10000 | CCOC(=O)c1nnn([C@@H]2O[C@H](COC(C)=O)[C@@H](OC(C)=O)[C@H]2OC(C)=O)c1C(=O)c1ccc(C)cc1 |  |
| > 10000 | CCOC(=O)c1nnn([C@@H]2O[C@H](COC(C)=O)[C@@H](OC(C)=O)[C@H]2OC(C)=O)c1C(=O)c1cccs1 |  |
| 1150 | CC(C)(C)OC(=O)C#Cc1c(C(=O)OC(C)(C)C)nnn1[C@@H]1O[C@H](CO)[C@H]2OC(C)(C)O[C@H]21 |  |
| 700 | CCOC(=O)C#Cc1c(C(=O)OCC)nnn1[C@@H]1O[C@H](COC(C)=O)[C@@H](OC(C)=O)[C@H]1OC(C)=O |  |
| 2500 | CC(=O)OC[C@H]1O[C@@H](n2nnc(C(=O)OC(C)(C)C)c2C#CC(=O)OC(C)(C)C)[C@H](OC(C)=O)[C@@H]1OC(C)=O |  |
| > 10000 | CCOC(=O)c1nnn([C@@H]2O[C@H](CO)[C@H]3OC(C)(C)O[C@H]32)c1C#Cc1ccc(F)cc1 |  |
| > 10000 | CCOC(=O)c1nnn([C@@H]2O[C@H](CO)[C@H]3OC(C)(C)O[C@H]32)c1I |  |
| > 10000 | CCOC(=O)c1nnn([C@@H]2O[C@H](COC(C)=O)[C@@H](OC(C)=O)[C@H]2OC(C)=O)c1C(=O)c1ccco1 |  |
| 500 | CCOC(=O)C#Cc1c(C(=O)OCC)nnn1[C@@H]1O[C@H](COC(C)=O)[C@H]2OC(C)(C)O[C@H]21 |  |
| > 10000 | CCCCCCCC#Cc1c(C(=O)OCC)nnn1[C@@H]1O[C@H](CO)[C@H]2OC(C)(C)O[C@H]21 |  |
